Laboratory results taken from ChEMBL document CHEMBL5154946, “Optimization of Peptide Linker-Based Fluorescent Ligands for the Histamine H1 Receptor” (J Med Chem, 2022).
Calls of active or inactive are those of the source. No cut-off for these calls is given here. Square brackets hold non-standard residues; d marks the D form. Peptide text beside a SMILES is read from it. * marks the point of attachment. X1 = O=C(COc1ccc(/C=C/C2=[N+]3C(=Cc4ccc(-c5cccs5)n4[B-]3(F)F)C=C2)cc1)*; Propanoyl(3-Pip(4-O-2-BnPh)) = O=C(CCN1CCC(Oc2ccccc2Cc2ccccc2)CC1)*; X3 = Cc1cc(C)n2c1C=C1C=CC(/C=C/c3ccc(OCC(=O)*)cc3)=[N+]1[B-]2(F)F; BODIPY(FL) = CC1=CC(C)=[N+]2C1=Cc1ccc(CCC(=O)*)n1[B-]2(F)F; X2 = O=C(CCC1=[N+]2C(=Cc3ccc(-c4cccs4)n3[B-]2(F)F)C=C1)*; βAla = NCCC(=O)O

Experiments:
Histamine H1 receptor [1] = biological target: T1, Histamine H1 receptor (Homo sapiens, UniProt P35367); test: Binding affinity to human H1R expressed in CHO cells assessed as shift in histamine-mediated calcium response at 1 uM using Fluo-4AM as a substrate incubated for 1 hrs by calcium mobilization assay based fluorometric analysis; type: cell-based; details: filed as antagonist
T1 sequence (P35367 whole entry): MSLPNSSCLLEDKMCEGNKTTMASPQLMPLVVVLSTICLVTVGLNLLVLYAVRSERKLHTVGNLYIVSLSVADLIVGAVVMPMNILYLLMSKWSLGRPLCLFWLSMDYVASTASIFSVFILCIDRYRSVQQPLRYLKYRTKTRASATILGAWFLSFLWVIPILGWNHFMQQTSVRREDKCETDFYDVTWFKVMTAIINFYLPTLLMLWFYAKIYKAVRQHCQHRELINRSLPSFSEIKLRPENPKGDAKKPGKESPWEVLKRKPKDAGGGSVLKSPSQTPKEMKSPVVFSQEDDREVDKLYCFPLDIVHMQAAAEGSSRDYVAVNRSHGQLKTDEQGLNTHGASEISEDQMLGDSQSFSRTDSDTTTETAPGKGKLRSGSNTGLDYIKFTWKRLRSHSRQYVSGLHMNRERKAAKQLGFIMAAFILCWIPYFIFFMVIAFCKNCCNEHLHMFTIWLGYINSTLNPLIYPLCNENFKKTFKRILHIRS

Histamine H1 receptor [2] = biological target: T1, Histamine H1 receptor; test: Binding affinity to human H1R expressed in CHO cells using Fluo-4AM as substrate incubated for 1 hrs by calcium mobilization assay based fluorometric analysis; type: cell-based; details: filed as antagonist
Histamine H1 receptor [3] = biological target: T1, Histamine H1 receptor; test: Binding affinity to NLuc-tagged human H1R expressed in HEK293T cells at assessed as ratio of association rate constant to dissociation rate constant by NanoBRET binding assay; type: cell-based; details: filed as antagonist
How it was run: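 Real-time NanoBRET association kinetics on Nluc-H1R HEK293T cells. Several fluorescent ligand concentrations were tested, with BRET read every min for 90 min at room temperature. pKD was derived from kon/koff. Means ± SEM from 4–5 experiments in triplicate.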

Histamine H1 receptor [4] = biological target: T1, Histamine H1 receptor; test: Binding affinity to NLuc-tagged human H1R expressed in HEK293T cells assessed as association rate constant (kon) using furimazine as substrate measured after 90 mins by NanoBRET binding assay; type: cell-based; details: filed as antagonist
How it was run: (§1)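 Live HEK293T cells expressing Nluc-tagged human H1R; fluorescent ligand added at several concentrations and BRET read in real time every min for 90 min at room temperature. kon and koff obtained from association kinetics; mean residence time taken as 1/koff. Values are means ± SEM of 4–5 separate experiments, each in triplicate.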

Histamine H1 receptor [5] = biological target: T1, Histamine H1 receptor; test: Binding affinity to NLuc-tagged human H1R expressed in HEK293T cells assessed as dissociation rate constant (koff) using furimazine as substrate measured after 90 mins by NanoBRET binding assay; type: cell-based; details: filed as antagonist; how it was run: as §1
Histamine H1 receptor [6] = biological target: T1, Histamine H1 receptor; test: Displacement of VUF13816-based fluorescent ligand 1 from Nluc-tagged human H1R expressed in HEK293T cells incubated for 2 hrs by NanoBRET competition binding assay
[7] = Drug localization in plasma membrane of chinese hamster CHO cells expressing YFP-tagged H1R at 1 to 25 nM incubated for 30 min by confocal microscopy; type: ADME, cell membranes, Cricetulus griseus; details: 0.5 h, 0.025 µM, dose 1-25 nM
How it was run: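 CHO cells expressing YFP-tagged H1R were incubated for 30 min at 37 °C with fluorescent ligand at 1, 5, 10 or 25 nM, with or without 10 μM mepyramine pretreatment to define nonspecific binding. Plasma membrane versus intracellular localization was judged by confocal imaging in red and green channels. Three independent experiments.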

Histamine H1 receptor [8] = biological target: T1, Histamine H1 receptor; test: Binding affinity to human H1R expressed in CHO cells using Fluo-4AM as a substrate incubated for 45 mins by calcium mobilization assay based fluorometric analysis; type: cell-based; details: filed as antagonist
Histamine H1 receptor [9] = biological target: T1, Histamine H1 receptor; test: Displacement of VUF13816-based fluorescent ligand 1 from Nluc-tagged human H1R expressed in HEK293T cells assessed as fold change incubated for 2 hrs by NanoBRET competition binding assay; details: filed as antagonist
[10] = biological target: Histamine H3 receptor (Homo sapiens) (UniProt Q9Y5N1); test: Binding affinity to NLuc-tagged human H3R expressed in HEK293T cell homogenates at 1 uM using NanoGlo as substrate preincubated for 2 hrs followed by substrate addition measured after 5 min in presence of clobenpropit by NanoBRET saturation binding assay; details: filed as antagonist, time 125.0 min
Histamine H3 receptor (Homo sapiens), sequence (Q9Y5N1 whole entry): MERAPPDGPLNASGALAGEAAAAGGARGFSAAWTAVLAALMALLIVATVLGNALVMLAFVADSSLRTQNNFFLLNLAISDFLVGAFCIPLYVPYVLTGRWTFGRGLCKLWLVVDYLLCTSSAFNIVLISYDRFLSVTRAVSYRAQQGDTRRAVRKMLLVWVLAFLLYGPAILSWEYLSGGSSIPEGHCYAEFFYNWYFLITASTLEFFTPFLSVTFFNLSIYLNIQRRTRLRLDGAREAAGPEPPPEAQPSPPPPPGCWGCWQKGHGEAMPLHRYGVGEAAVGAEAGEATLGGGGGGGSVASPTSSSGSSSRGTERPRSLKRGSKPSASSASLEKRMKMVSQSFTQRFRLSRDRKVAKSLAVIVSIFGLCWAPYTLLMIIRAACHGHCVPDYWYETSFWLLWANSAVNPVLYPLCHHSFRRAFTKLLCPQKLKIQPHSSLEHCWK

[11] = biological target: Histamine H4 receptor (Homo sapiens) (UniProt Q9H3N8); test: Binding affinity to NLuc-tagged human H4R expressed in HEK293T cell homogenates at 1 uM using NanoGlo as substrate preincubated for 2 hrs followed by substrate addition measured after 5 min in presence of clobenpropit by NanoBRET saturation binding assay; details: filed as antagonist, time 125.0 min
Histamine H4 receptor (Homo sapiens), sequence (Q9H3N8 whole entry): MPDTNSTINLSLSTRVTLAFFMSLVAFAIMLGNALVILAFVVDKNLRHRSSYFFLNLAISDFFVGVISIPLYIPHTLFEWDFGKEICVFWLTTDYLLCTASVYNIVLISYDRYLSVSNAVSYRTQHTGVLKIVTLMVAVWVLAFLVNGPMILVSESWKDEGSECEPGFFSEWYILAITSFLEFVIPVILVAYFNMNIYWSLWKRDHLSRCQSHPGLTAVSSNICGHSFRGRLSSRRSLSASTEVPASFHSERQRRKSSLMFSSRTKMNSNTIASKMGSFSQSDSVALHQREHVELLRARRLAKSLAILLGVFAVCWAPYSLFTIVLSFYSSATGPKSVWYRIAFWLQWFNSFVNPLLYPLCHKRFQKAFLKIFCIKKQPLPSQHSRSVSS

Row | Structure (SMILES) | Activity (Histamine H1 receptor [1]) | pKb (Histamine H1 receptor [2]) | other results
1 | Cc1cc(C)n2c1C=C1C=CC(CCC(=O)NCCCC[C@H](NC(=O)CCNC(=O)[C@H](CC(N)=O)NC(=O)[C@H](CO)NC(=O)[C@@H](NC(=O)CCN3CCC(Oc4ccccc4Cc4ccccc4)CC3)C(C)C)C(N)=O)=[N+]1[B-]2(F)F ({Propanoyl(3-Pip(4-O-2-BnPh))}-VSN[βAla]K(BODIPY(FL))-NH2) | Active | 6.95 | –
2 | C[C@H](NC(=O)[C@H](C)NC(=O)[C@H](Cc1ccccc1)NC(=O)CCN1CCC(Oc2ccccc2Cc2ccccc2)CC1)C(=O)NCCC(=O)N[C@@H](CCCCNC(=O)COc1ccc(/C=C/C2=[N+]3C(=Cc4ccc(-c5cccs5)n4[B-]3(F)F)C=C2)cc1)C(N)=O ({Propanoyl(3-Pip(4-O-2-BnPh))}-FAA[βAla]K(X1)-NH2) | Active | 8.59 | pKd (Histamine H1 receptor [3]): 7.64; K (Histamine H1 receptor [4]): 0.686 10^6/M/min; K (Histamine H1 receptor [5]): 0.014 min⁻¹
3 | CC(C)[C@H](NC(=O)CCN1CCC(Oc2ccccc2Cc2ccccc2)CC1)C(=O)N[C@@H](CO)C(=O)N[C@@H](CC(N)=O)C(=O)NCCC(=O)N[C@@H](CCCCNC(=O)CCCCC[N+]1=C(/C=C/C=C/C=C2/N(C)c3ccc(S(=O)(=O)[O-])cc3C2(C)C)C(C)(C)c2cc(S(=O)(=O)O)ccc21)C(N)=O | Active | 5.33 | –
4 | Cc1cc(C)n2c1C=C1C=CC(CCC(=O)NCCCC[C@H](NC(=O)CCNC(=O)[C@H](C)NC(=O)[C@H](C)NC(=O)[C@H](Cc3ccccc3)NC(=O)CCN3CCC(Oc4ccccc4Cc4ccccc4)CC3)C(N)=O)=[N+]1[B-]2(F)F ({Propanoyl(3-Pip(4-O-2-BnPh))}-FAA[βAla]K(BODIPY(FL))-NH2) | Active | 7.46 | –
5 | CC(C)[C@H](NC(=O)CCN1CCC(Oc2ccccc2Cc2ccccc2)CC1)C(=O)N[C@@H](CO)C(=O)N[C@@H](Cc1ccc(O)cc1)C(=O)N[C@@H](Cc1ccccc1)C(N)=O ({Propanoyl(3-Pip(4-O-2-BnPh))}-VSYF-NH2) | – | – | Ki (Histamine H1 receptor [6]): 437 nM
6 | CC(C)[C@H](NC(=O)CCN1CCC(Oc2ccccc2Cc2ccccc2)CC1)C(=O)N[C@@H](CO)C(=O)N[C@@H](CC(N)=O)C(=O)NCCC(=O)N[C@@H](CCCCNC(=O)COc1ccc(/C=C/C2=[N+]3C(=Cc4ccc(-c5cccs5)n4[B-]3(F)F)C=C2)cc1)C(N)=O ({Propanoyl(3-Pip(4-O-2-BnPh))}-VSN[βAla]K(X1)-NH2) | Active | 8.56 | pKd (Histamine H1 receptor [3]): 7.74; Drug uptake [7]: Active; K (Histamine H1 receptor [4]): 0.839 10^6/M/min; K (Histamine H1 receptor [5]): 0.014 min⁻¹
7 | C[C@@H](NC(=O)CCN1CCC(Oc2ccccc2Cc2ccccc2)CC1)C(=O)N[C@H](C)C(=O)N[C@H](C)C(=O)NCCNC(=O)CCCCCNC(=O)COc1ccc(/C=C/C2=[N+]3C(=Cc4ccc(-c5cccs5)n4[B-]3(F)F)C=C2)cc1 (stereo in doubt) | – | – | pKb (Histamine H1 receptor [8]): 8.6
8 | CC(C)[C@H](NC(=O)CCN1CCC(Oc2ccccc2Cc2ccccc2)CC1)C(=O)N[C@@H](CO)C(=O)N[C@@H](CC(N)=O)C(=O)N[C@@H](Cc1ccccc1)C(N)=O ({Propanoyl(3-Pip(4-O-2-BnPh))}-VSNF-NH2) | – | – | Ki (Histamine H1 receptor [6]): 89 nM
9 | CC(C)[C@H](NC(=O)CCN1CCC(Oc2ccccc2Cc2ccccc2)CC1)C(=O)N[C@@H](CO)C(=O)N[C@@H](CC(N)=O)C(=O)NCCC(=O)N[C@@H](CCCCNC(=O)CCC1=[N+]2C(=Cc3ccc(-c4cccs4)n3[B-]2(F)F)C=C1)C(N)=O ({Propanoyl(3-Pip(4-O-2-BnPh))}-VSN[βAla]K(X2)-NH2) | Active | 6.52 | –
10 | C[C@H](NC(=O)[C@H](C)NC(=O)[C@H](Cc1ccccc1)NC(=O)CCN1CCC(Oc2ccccc2Cc2ccccc2)CC1)C(=O)NCCC(=O)N[C@@H](CCCCNC(=O)CCC1=[N+]2C(=Cc3ccc(-c4cccs4)n3[B-]2(F)F)C=C1)C(N)=O ({Propanoyl(3-Pip(4-O-2-BnPh))}-FAA[βAla]K(X2)-NH2) | Active | 6.44 | –
11 | Cc1cc(C)n2c1C=C1C=CC(/C=C/c3ccc(OCC(=O)NCCCC[C@H](NC(=O)CCNC(=O)[C@H](CC(N)=O)NC(=O)[C@H](CO)NC(=O)[C@@H](NC(=O)CCN4CCC(Oc5ccccc5Cc5ccccc5)CC4)C(C)C)C(N)=O)cc3)=[N+]1[B-]2(F)F ({Propanoyl(3-Pip(4-O-2-BnPh))}-VSN[βAla]K(X3)-NH2) | Active | 6.96 | –
12 | CC(C)[C@H](NC(=O)CCN1CCC(Oc2ccccc2Cc2ccccc2)CC1)C(=O)N[C@@H](CO)C(=O)N[C@@H](C)C(=O)N[C@H](Cc1ccccc1)C(N)=O ({Propanoyl(3-Pip(4-O-2-BnPh))}-VSA[dF]-NH2) | – | – | fold change (FC) (Histamine H1 receptor [9]): 2
13 | CC(C)[C@H](NC(=O)CCN1CCC(Oc2ccccc2Cc2ccccc2)CC1)C(=O)N[C@@H](CO)C(=O)N[C@@H](Cc1ccc(O)cc1)C(=O)N[C@H](Cc1ccccc1)C(N)=O ({Propanoyl(3-Pip(4-O-2-BnPh))}-VSY[dF]-NH2) | – | – | fold change (FC) (Histamine H1 receptor [9]): 2
14 | CC(C)[C@H](NC(=O)CCN1CCC(Oc2ccccc2Cc2ccccc2)CC1)C(=O)N[C@@H](C)C(=O)N[C@@H](C)C(=O)N[C@H](Cc1ccccc1)C(N)=O ({Propanoyl(3-Pip(4-O-2-BnPh))}-VAA[dF]-NH2) | – | – | fold change (FC) (Histamine H1 receptor [9]): 2
15 | N=C(NCc1ccc(Cl)cc1)SCCCc1c[nH]cn1 | – | – | Activity [10]: Active; Activity [11]: Active
16 | Cc1cc(C)n2c1C=C1C=CC(/C=C/c3ccc(OCC(=O)NCCCC[C@H](NC(=O)CCNC(=O)[C@H](C)NC(=O)[C@H](C)NC(=O)[C@H](Cc4ccccc4)NC(=O)CCN4CCC(Oc5ccccc5Cc5ccccc5)CC4)C(N)=O)cc3)=[N+]1[B-]2(F)F ({Propanoyl(3-Pip(4-O-2-BnPh))}-FAA[βAla]K(X3)-NH2) | Active | 6.99 | –
17 | CC(C)[C@H](NC(=O)CCN1CCC(Oc2ccccc2Cc2ccccc2)CC1)C(=O)N[C@@H](CO)C(=O)N[C@@H](CO)C(=O)N[C@H](Cc1ccccc1)C(N)=O ({Propanoyl(3-Pip(4-O-2-BnPh))}-VSS[dF]-NH2) | – | – | fold change (FC) (Histamine H1 receptor [9]): 2
18 | C[C@H](NC(=O)[C@H](C)NC(=O)[C@H](Cc1ccccc1)NC(=O)CCN1CCC(Oc2ccccc2Cc2ccccc2)CC1)C(=O)NCCC(=O)N[C@@H](CCCCNC(=O)CCCCC[N+]1=C(/C=C/C=C/C=C2/N(C)c3ccc(S(=O)(=O)[O-])cc3C2(C)C)C(C)(C)c2cc(S(=O)(=O)O)ccc21)C(N)=O | Active | 6.09 | –
